Experimental data collected from several papers.
Lines come from different studies, so protocols differ.
Ppara: Peroxisome proliferator-activated receptor alpha (Ppara, Mus musculus, UniProt P23204)
Melanocortin receptor 5: Melanocortin receptor 5 (Mus musculus, UniProt P41149)
GRM4: Metabotropic glutamate receptor 4 (GRM4, Homo sapiens, UniProt Q14833)

| SMILES | target | observed | action | technique | EC50 [µM] |
| --- | --- | --- | --- | --- | --- |
| Cc1nc(-c2ccc(C(F)(F)F)cc2)sc1C(=O)NCc1ccc(OC(C)(C)C(=O)O)cc1 | Ppara | reporter gene | agonist | luciferase | 0.098 |
| O=C(Nc1ccc(N2C(=O)c3ccccc3C2=O)c(Cl)c1)c1ncccc1Cl | Metabotropic glutamate receptor 1 (GRM1, Homo sapiens, UniProt Q13255) | calcium signal | positive allosteric modulator | – | 1.26 |
| C[C@@H]1NC(=O)[C@H](CCCNC(=N)N)NC(=O)[C@H](Cc2ccccc2)NC(=O)[C@H](Cc2ccccc2)NC(=O)[C@H](CCCNC(=N)N)NC(=O)[C@@H]2CCCN2C(=O)[C@H]2CCCN2C(=O)[C@H](Cc2ccccc2)NC1=O | Melanocortin receptor 5 | reporter gene | agonist | – | > 100 |
| CSCC[C@H](N)C(=O)NCC(=O)N[C@@H](Cc1c[nH]cn1)C(=O)N[C@@H](Cc1ccccc1)C(=O)N[C@@H](CCCNC(=N)N)C(=O)N[C@@H](Cc1c[nH]c2ccccc12)C(=O)O | Melanocortin receptor 5 | reporter gene | agonist | – | 4.43 |
| CC(C)(Oc1ccc(C(=O)c2ccc(Cl)cc2)cc1)C(=O)O | Ppara | reporter gene | agonist | luciferase | 35.8 |
| CCN(C(=O)C1CCN(S(=O)(=O)c2ccc3[nH]ncc3c2)CC1)[C@H](C)c1ccccc1 | Muscarinic acetylcholine receptor M4 (CHRM4, Homo sapiens, UniProt P08173) | calcium signal | agonist | – | > 30 |
| CCCC[C@H](NC(=O)[C@@H](NC(=O)[C@@H](N)Cc1ccc(O)cc1)C(C)C)C(=O)NCC(=O)N[C@@H](Cc1c[nH]cn1)C(=O)N[C@@H](Cc1ccccc1)C(=O)N[C@@H](CCCN=C(N)N)C(=O)N[C@@H](Cc1c[nH]c2ccccc12)C(=O)N[C@@H](CC(=O)O)C(=O)N[C@@H](CCCN=C(N)N)C(=O)N[C@@H](Cc1ccccc1)C(=O)NCC(=O)O | Melanocortin receptor 5 | reporter gene | agonist | – | 0.14 |
| COC(=O)c1ccc(-n2c(C)cc(C(=O)CSc3ccc(NC(C)=O)cc3)c2C)cc1 | GRM4 | calcium signal | positive allosteric modulator | – | 3.31 |
| N=C(N)NCCC[C@H](NC(=O)[C@@H](N)CC(=O)O)C(=O)N[C@@H](Cc1ccccc1)C(=O)NCC(=O)O | Melanocortin receptor 5 | reporter gene | agonist | – | > 100 |
| COc1ccc(-c2nsc(NC(=O)[C@@H]3C[C@H]3C)c2C)cc1 | GRM4 | calcium signal | agonist | – | > 25 |
